This is an account of results in ChEMBL document CHEMBL3774312, “5-Substituted 3-isopropyl-7-[4-(2-pyridyl)benzyl]amino-1(2)H-pyrazolo[4,3-d]pyrimidines with anti-proliferative activity as potent and selective inhibitors of cyclin-dependent kinases” (Eur J Med Chem, 2016).

One experiment concerns HCT-116. Kind of experiment: (§1) Cytotoxicity against human HCT116 cells assessed as reduction in cell viability after 72 hrs by calcein AM staining based fluorescence assay. It counts as functional. An outline of the steps:
(§2)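 Cells were grown in DMEM with 10% FBS, penicillin and streptomycin at 37 °C in 5% CO2. Three doses were tested in triplicate for 72 h. Live cells were read by Calcein AM fluorescence at 485/538 nm.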

Experiment [1] is described as follows: as §1. As to conditions: HCT-116, 72 h. It counts as functional. The procedure, abridged:
as §2

Experiment [2] relates to MCF7. Kind of experiment: Cell cycle arrest in BrdU pulse-labelled human MCF7 cells assessed as accumulation at late G2/M phase at 500 to 5000 nM after 24 hrs by propidium iodide staining based flow cytometry. It counts as functional.
Experiment [3] has as its system MCF7. Kind of experiment: Cell cycle arrest in BrdU pulse-labelled human MCF7 cells assessed as accumulation at late S phase at 500 to 5000 nM after 24 hrs by propidium iodide staining based flow cytometry. Format: functional. (In general: Flow cytometry measures light scatter and fluorescence of single cells or particles in a stream.)
Experiment [4] deals with MCF7. Kind of experiment: Cell cycle arrest in BrdU pulse-labelled human MCF7 cells assessed as accumulation at subG1 phase at 500 to 5000 nM after 24 hrs by propidium iodide staining based flow cytometry. Format: functional.
In experiment [5] the target is Cyclin-dependent kinase 2/cyclin E1 (Homo sapiens, UniProt P24941). Kind of experiment: Inhibition of CDK2/Cyclin E (unknown origin) expressed in sf9 cells using histone H1 as substrate in presence of [gamma33P]-ATP. Format: cell-based.
In experiment [6] the test system is MCF7. Kind of experiment: Cell cycle arrest in BrdU pulse-labelled human MCF7 cells assessed as decrease in cells at S phase at 500 to 5000 nM after 24 hrs by propidium iodide staining based flow cytometry. It counts as functional.
Experiment [7] can be described thus: Cytotoxicity against human G361 cells assessed as reduction in cell viability after 72 hrs by calcein AM staining based fluorescence assay. Format: functional. As to conditions: G-361, 72 h. An outline of the steps:
(§3)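 Cells were grown in DMEM with 10% FBS, penicillin and streptomycin at 37 °C in 5% CO2. Three doses were tested in triplicate for 72 h.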

Experiment [8] has as its system MCF7. Kind of experiment: Cytotoxicity against human MCF7 cells assessed as reduction in cell viability after 72 hrs by calcein AM staining based fluorescence assay. It counts as functional. The procedure, abridged: as §3
In experiment [9] the test system is MCF7. Kind of experiment: Cell cycle arrest in BrdU pulse-labelled human MCF7 cells assessed as decrease in cell at S phase at 2500 to 20000 nM after 24 hrs by propidium iodide staining based flow cytometry. It counts as functional.
The test system of a further experiment is K562. Kind of experiment: Cytotoxicity against human K562 cells assessed as reduction in cell viability after 72 hrs by calcein AM staining based fluorescence assay. It counts as functional. As to conditions: K562, 72 h. An outline of the steps:
as §3

The test system of experiment [10] is MCF7. Kind of experiment: Cell cycle arrest in BrdU pulse-labelled human MCF7 cells assessed as accumulation at subG1 phase at 2500 to 20000 nM after 24 hrs by propidium iodide staining based flow cytometry. Format: functional.
For experiment [11], the system named is MCF7. Kind of experiment: Cell cycle arrest in BrdU pulse-labelled human MCF7 cells assessed as accumulation at late S phase at 2500 to 20000 nM after 24 hrs by propidium iodide staining based flow cytometry. It counts as functional.
The subject of experiment [12] is MCF7. Kind of experiment: Cell cycle arrest in BrdU pulse-labelled human MCF7 cells assessed as accumulation at late G2/M phase at 2500 to 20000 nM after 24 hrs by propidium iodide staining based flow cytometry. Format: functional.

Active and inactive are the calls of the source. The rule behind the calls is not given here.

Take `CC(C)c1n[nH]c2c(NCc3ccc(-c4ccccn4)cc3)ncnc12`: the Activity entry with HCT-116 and with MCF7 [8] was “Dose-dependent effect” in each case. For the same compound, the IC50 (in general, the concentration at which inhibition is half-maximal) in experiment [1] was 1240 nM; in experiment [5] it was 197 nM; in experiment [7], 875 nM. Besides, the result in the experiment with MCF7 [2], in the experiment on MCF7 [3], in the experiment with MCF7 [4] and in the experiment with MCF7 [6] was Active.

For `COc1ccc(CNc2nc(NCc3ccc(-c4ccccn4)cc3)c3[nH]nc(C(C)C)c3n2)cc1`, the Activity entry in the experiment on HCT-116 and in the experiment on MCF7 [8] was “Dose-dependent effect” throughout. Besides, the IC50 was 17400 nM in experiment [1]; 3950 nM with K562; 1480 nM in experiment [5]; 7490 nM in experiment [7]; 5300 nM with MCF7 [8] (MCF7, 72 h). In addition, the outcome in the experiment with MCF7 [9], in the experiment with MCF7 [10], in the experiment with MCF7 [11] and in the experiment on MCF7 [12] was Active.
